CXCR6 inh: inhibitors of human CXCR6 receptor; O00574; CHO-K1 PathHunter CXCR6 beta-arrestin, luminescence; inhibition, % at 20 µM; 360,000 compounds, 0.36% hits; AID 602244; in the data active means inhibition above about 34%, passing the limit was not always enough;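 further: antagonist mode with CXCL16 agonist at 10 nM final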
EBI2 antag: EBI2 (human) antagonism; P32249; EBI2 beta-arrestin recruitment, luminescence, 7a,25-OHC stimulated; inhibition, % at 5 µM; 360,000 compounds, 0.81% hits; AID 651636; in the data active means inhibition above about 38%;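 further: enzyme fragment complementation signal reports receptor beta-arrestin coupling in cells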
APJ agonist: activates the human apelin receptor APJ | CHO-K1 APJ PathHunter beta-arrestin, luminescence; 0% DMSO wells, 100% apelin | P35414 | activation, % at 20 µM | 330,000 compounds, 0.11% hits | AID 2520;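 active means activation more than six SD over the plate average, tested at 20 µM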
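Material: CHO-K1 APJ beta-arrestin complementation cell line; Input: cell density 1000 per well; Incubation: compound stimulation 90 min at 25 °C, detection 60 min; Signal: luminescence from split beta-galactosidase complementation, Galacton Star/Emerald II substrate; Controls: DMSO-only wells as negative, 10 nM Apelin-13 as positive control.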
APJ antag: blocks the human apelin receptor APJ; inhibition, % at 20 µM; 330,000 compounds, 0.32% hits; CHO-K1 APJ beta-arrestin complementation, luminescence;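 active means inhibition above about 40% at 20 µM, limit read from the data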;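 further: cells challenged with 10 nM apelin-13 agonist together with compound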
CCR6 antag: blocks CCL20-driven beta-arrestin recruitment at human CCR6 | P51684 | CHO-K1 CCR6 PathHunter beta-arrestin, luminescence, CCL20-stimulated | inhibition, % at 20 µM | 340,000 compounds, 0.49% hits | AID 493098;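 active means compounds whose inhibition of the agonist-driven luminescence signal at 20 µM reaches about 50%, limit read from the data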;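 further: cells stimulated with CCL20 at 14 nM final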
Target sequence (P51684 whole entry, looked up): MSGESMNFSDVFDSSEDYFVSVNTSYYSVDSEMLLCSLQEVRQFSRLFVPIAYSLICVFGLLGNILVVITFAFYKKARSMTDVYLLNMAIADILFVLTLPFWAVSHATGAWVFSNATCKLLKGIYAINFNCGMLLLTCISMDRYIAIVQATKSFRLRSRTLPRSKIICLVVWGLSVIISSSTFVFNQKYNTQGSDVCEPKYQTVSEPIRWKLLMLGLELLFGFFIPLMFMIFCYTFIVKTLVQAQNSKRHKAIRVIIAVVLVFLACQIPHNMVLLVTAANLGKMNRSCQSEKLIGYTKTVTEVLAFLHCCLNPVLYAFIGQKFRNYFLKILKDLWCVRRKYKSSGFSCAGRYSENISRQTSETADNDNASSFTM
Numbers stand for hits; 0 = inactive; - = no result shown. Shown are actives, neighbours in structure and some others; about 1.5% of the full set was active somewhere.

SMILES	CXCR6 inh	EBI2 antag	APJ agonist	APJ antag	CCR6 antag
CCOc1ccc2oc(C(=O)N3CCN(Cc4ccccc4)CC3)c(C)c2c1	0	44	0	0	0
CCOc1ccc(NC(=S)N(Cc2ccc(N(C)C)cc2)Cc2ccco2)cc1	0	44	0	0	0
C=CCS/C(N)=N\N=C\c1cc(Br)cc([N+](=O)[O-])c1O	34	0	0	0	62
Cc1ccc(S(=O)(=O)c2c(N)n(/N=C/c3ccco3)c3nc4ccccc4nc23)cc1C	0	46	0	0	0
COc1ccc(-n2nnnc2C(c2cccs2)N2CCN(C/C=C/c3ccccc3)CC2)cc1 (stereo unspecified)	0	0	-	-	-
CN(C)c1ccc(C=c2c3ccccc3n3c2cc(-c2ccccc2)[n+]3C)cc1	52.1	0	-	-	62.2
O=S1(=O)c2ccccc2N=NN1Cc1ccc(Cl)c(Cl)c1	-	-	0	0	-
COc1ccc(-c2sc(NC(=O)c3ccc(C)cc3)nc2-c2ccc([N+](=O)[O-])cc2)cc1	0	0	0	0	52
Cc1ccc2nc(SC(C)C(=O)Nc3cccc([N+](=O)[O-])c3)[nH]c2c1 (stereo unspecified)	0	0	0	0	0
CCN(CC(=O)NCc1ccc(Cl)cc1)C(=O)/C=C/c1ccc(Cl)c([N+](=O)[O-])c1	0	0	0	0	0
N#Cc1cc(Oc2cccc3cccnc23)c(-n2nnc3ccccc32)cc1C#N	0	79	0	0	0
Nc1cccc2c1C(=O)N(C(=O)c1ccco1)C2=O	0	0	0	0	0
CC(=O)Nc1ccc(S(=O)(=O)N2CCN(C(=O)c3ncoc3-c3ccc(F)cc3)CC2)cc1	0	0	0	0	0
CCOC(=O)/C(=C/c1ccc(OC(F)F)cc1)C1=Nn2c(nnc2-c2ccc(Cl)cc2)SC1	0	48	-	-	0
CC(=O)c1c(C(C)=O)c(C)n(-c2cccc([N+](=O)[O-])c2)c1C	0	0	0	0	0
Cc1csc(N=Nc2ccc(N(C)C)cc2)[n+]1[O-]	47	0	-	-	-
CC(=O)c1nn(-c2ccccc2)cc1C(=O)c1ccc(C)cc1	0	56	0	0	0
O=C(NC1CCCCC1)OC1CC2CC1[C@H]1CCCCN1C2=O (stereo partly specified)	0	0	-	-	-
C=CCn1c2ccccc2c2nnc(SCC(=O)Nc3cc(C)on3)nc21	0	0	0	0	55
CCN(CC)c1ccc(/C=C2/C(=O)c3ccc(C(=O)O)cc3C2=O)cc1	56	0	-	-	77
CNCc1ccccc1Sc1cc(O)ccc1O	0	0	0	0	84
COc1cc(N(C)C)ccc1C=c1c2ccccc2n2c1cc(-c1ccccc1)[n+]2C	60.0	0	-	-	64.7
COc1ccccc1N1C(=O)CC(Sc2n[nH]c(-c3cccc(C)c3)n2)C1=O (stereo unspecified)	0	0	0	0	75
CC1(C)CC(C#N)(N2CCOCC2)CCO1 (stereo unspecified)	0	0	0	0	0
Cc1ccc(S(=O)(=O)N2CCCCC2)cc1NC(=O)Cn1ncc(Cl)c(Cl)c1=O	0	63	0	0	0
SMILES	CXCR6 inh	EBI2 antag	APJ agonist	APJ antag	CCR6 antag
O=C(c1ccc(Br)s1)N1CCCC1	0	0	0	0	0
Cc1nc2ccc(C(=O)N/N=C/c3cc([N+](=O)[O-])ccc3O)cc2[nH]1	0	0	0	0	59
O=C(Nc1ccc(F)cc1F)NC1CCN(Cc2c(F)cccc2Cl)CC1	0	0	0	0	0
O=C1Nc2ccccc2N=C(c2ccccc2)C1N(C(=O)c1ccnc2ccccc12)c1ccccc1 (stereo unspecified)	0	0	-	-	-
CCOC(=O)Cn1c(=NC(=O)c2ccc([N+](=O)[O-])s2)sc2ccccc21	0	0	0	0	54
C/C(=N\NC(=S)NCc1ccccc1)c1ccc(C(C)(C)C)cc1	0	0	0	0	62
COC1=CC(=O)OC(c2cccc(C#N)c2)C1 (stereo unspecified)	-	0	-	-	-
COc1ccc(S(=O)(=O)N2CCC(C(=O)NCc3ccncc3)CC2)cc1	0	0	0	0	0
CC(C)(C)OC(=O)C(Oc1ccccc1[N+](=O)[O-])C(=O)OC(C)(C)C	-	0	-	-	-
Cc1ccc(NC(=O)COC(=O)CNC(=O)c2ccc(Br)cc2)c(C)c1	0	0	0	0	0

Bioassay records from PubChem BioAssay.
